# From ChEMBL document CHEMBL5058577, “EUbOPEN Chemogenomics Library 2 (Multiplex)” (2022)
# System: HEK-293T
# Assay: Multiplex assay against HEK293T
# Assay type: toxicity, cell-based
# Details: human
# Procedure, shortened: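 Values for tubulin, mitochondrial-mass and membrane-permeability phenotypes are per cents of cells with healthy nuclei. These cells were identified by CellPathfinder machine-learning gating of live cells that had been stained at seeding with Hoechst33342, BioTracker Green Microtubule Cytoskeleton Dye, MitoTracker Red and Annexin V Alexa Fluor 680 and imaged on a CQ1 microscope at 37°C and 5% CO2 after compound addition. The gating first set Hoechst high-intensity objects apart from normal cells, then split normal cells into healthy, pyknosed or fragmented nuclei, and pyknosed cells into mitotic or apoptotic.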
# [1] = 12 h, 1 µM, compound concentration 1 uM, replicate 1
# [2] = 12 h, 1 µM, compound concentration 1 uM, replicate 2
# [3] = 12 h, 10 µM, compound concentration 10 uM, replicate 1
# [4] = 12 h, 10 µM, compound concentration 10 uM, replicate 2
# [5] = 24 h, 1 µM, compound concentration 1 uM, replicate 1
# [6] = 24 h, 1 µM, compound concentration 1 uM, replicate 2
# [7] = 24 h, 10 µM, compound concentration 10 uM, replicate 1
# [8] = 24 h, 10 µM, compound concentration 10 uM, replicate 2
# [9] = 48 h, 1 µM, compound concentration 1 uM, replicate 1
# [10] = 48 h, 1 µM, compound concentration 1 uM, replicate 2
# [11] = 48 h, 10 µM, compound concentration 10 uM, replicate 1
# [12] = 48 h, 10 µM, compound concentration 10 uM, replicate 2
compound,measurement,setting,value
Cl.Cl.OCCOCCN1CCN(C(c2ccccc2)c2ccc(Cl)cc2)CC1 (stereo not drawn) [HYDROXYZINE HYDROCHLORIDE],Population Apoptotic (%),[1],34%
same,Population Fragmented Nuclei (%),[1],7%
same,Population Healthy Nuclei (%),[1],79%
same,Population Hoechst High Intensity Objects (%),[1],6%
same,Population Membrane Permeable-Phenotype (%),[1],0%
same,Population Mitochondria Different-Phenotype (%),[1],48%
same,Population Mitotic Cells (%),[1],66%
same,Population Normal (%),[1],93%
same,Population Pyknosed Nuclei (%),[1],13%
same,Population Tubulin-Different-Phenotype (%),[1],24%
same,Total Cell Count,[1],394
same,Population Apoptotic (%),[2],70%
same,Population Fragmented Nuclei (%),[2],5%
same,Population Healthy Nuclei (%),[2],84%
same,Population Hoechst High Intensity Objects (%),[2],9%
same,Population Mitochondria Different-Phenotype (%),[2],58%
same,Population Mitotic Cells (%),[2],29%
same,Population Normal (%),[2],90%
same,Population Pyknosed Nuclei (%),[2],9%
same,Population Tubulin-Different-Phenotype (%),[2],28%
same,Total Cell Count,[2],362
same,Population Apoptotic (%),[3],49%
same,Population Fragmented Nuclei (%),[3],8%
same,Population Healthy Nuclei (%),[3],71%
same,Population Hoechst High Intensity Objects (%),[3],11%
same,Population Membrane Permeable-Phenotype (%),[3],0%
same,Population Mitochondria Different-Phenotype (%),[3],71%
same,Population Mitotic Cells (%),[3],50%
same,Population Normal (%),[3],88%
same,Population Pyknosed Nuclei (%),[3],19%
same,Population Tubulin-Different-Phenotype (%),[3],65%
same,Total Cell Count,[3],354
same,Population Apoptotic (%),[4],68%
same,Population Fragmented Nuclei (%),[4],6%
same,Population Healthy Nuclei (%),[4],73%
same,Population Hoechst High Intensity Objects (%),[4],19%
same,Population Membrane Permeable-Phenotype (%),[4],1%
same,Population Mitochondria Different-Phenotype (%),[4],83%
same,Population Mitotic Cells (%),[4],31%
same,Population Normal (%),[4],80%
same,Population Pyknosed Nuclei (%),[4],20%
same,Population Tubulin-Different-Phenotype (%),[4],59%
same,Total Cell Count,[4],327
same,Population Apoptotic (%),[5],22%
same,Population Fragmented Nuclei (%),[5],10%
same,Population Healthy Nuclei (%),[5],78%
same,Population Hoechst High Intensity Objects (%),[5],2%
same,Population Membrane Permeable-Phenotype (%),[5],0%
same,Population Mitochondria Different-Phenotype (%),[5],34%
same,Population Mitotic Cells (%),[5],77%
same,Population Normal (%),[5],97%
same,Population Pyknosed Nuclei (%),[5],11%
same,Population Tubulin-Different-Phenotype (%),[5],22%
same,Total Cell Count,[5],566
same,Population Apoptotic (%),[6],43%
same,Population Fragmented Nuclei (%),[6],11%
same,Population Hoechst High Intensity Objects (%),[6],13%
same,Population Mitochondria Different-Phenotype (%),[6],41%
same,Population Mitotic Cells (%),[6],56%
same,Population Normal (%),[6],86%
same,Population Pyknosed Nuclei (%),[6],9%
same,Population Tubulin-Different-Phenotype (%),[6],17%
same,Total Cell Count,[6],481
same,Population Apoptotic (%),[7],29%
same,Population Fragmented Nuclei (%),[7],10%
same,Population Healthy Nuclei (%),[7],74%
same,Population Hoechst High Intensity Objects (%),[7],8%
same,Population Membrane Permeable-Phenotype (%),[7],0%
same,Population Mitochondria Different-Phenotype (%),[7],55%
same,Population Mitotic Cells (%),[7],70%
same,Population Normal (%),[7],91%
same,Population Pyknosed Nuclei (%),[7],15%
same,Population Tubulin-Different-Phenotype (%),[7],49%
same,Total Cell Count,[7],472
same,Population Apoptotic (%),[8],59%
same,Population Fragmented Nuclei (%),[8],8%
same,Population Healthy Nuclei (%),[8],71%
same,Population Hoechst High Intensity Objects (%),[8],22%
same,Population Mitochondria Different-Phenotype (%),[8],72%
same,Population Mitotic Cells (%),[8],40%
same,Population Normal (%),[8],77%
same,Population Pyknosed Nuclei (%),[8],19%
same,Population Tubulin-Different-Phenotype (%),[8],43%
same,Total Cell Count,[8],383
same,Population Apoptotic (%),[9],23%
same,Population Fragmented Nuclei (%),[9],14%
same,Population Healthy Nuclei (%),[9],79%
same,Population Hoechst High Intensity Objects (%),[9],1%
same,Population Membrane Permeable-Phenotype (%),[9],1%
same,Population Mitochondria Different-Phenotype (%),[9],19%
same,Population Mitotic Cells (%),[9],76%
same,Population Normal (%),[9],98%
same,Population Pyknosed Nuclei (%),[9],5%
same,Population Tubulin-Different-Phenotype (%),[9],14%
same,Total Cell Count,[9],932
same,Population Apoptotic (%),[10],46%
same,Population Hoechst High Intensity Objects (%),[10],3%
same,Population Membrane Permeable-Phenotype (%),[10],0%
same,Population Mitotic Cells (%),[10],53%
same,Population Normal (%),[10],96%
same,Population Pyknosed Nuclei (%),[10],6%
same,Population Tubulin-Different-Phenotype (%),[10],12%
same,Total Cell Count,[10],676
same,Population Apoptotic (%),[11],38%
same,Population Fragmented Nuclei (%),[11],14%
same,Population Healthy Nuclei (%),[11],76%
same,Population Hoechst High Intensity Objects (%),[11],6%
same,Population Membrane Permeable-Phenotype (%),[11],0%
same,Population Mitochondria Different-Phenotype (%),[11],45%
same,Population Mitotic Cells (%),[11],61%
same,Population Normal (%),[11],93%
same,Population Pyknosed Nuclei (%),[11],9%
same,Population Tubulin-Different-Phenotype (%),[11],35%
same,Total Cell Count,[11],627
same,Population Apoptotic (%),[12],60%
same,Population Fragmented Nuclei (%),[12],15%
same,Population Healthy Nuclei (%),[12],72%
same,Population Hoechst High Intensity Objects (%),[12],16%
same,Population Mitochondria Different-Phenotype (%),[12],53%
same,Population Mitotic Cells (%),[12],40%
same,Population Normal (%),[12],83%
same,Population Pyknosed Nuclei (%),[12],12%
same,Total Cell Count,[12],539
